Results as given in ChEMBL document CHEMBL1759888, “Biological evaluation of polyhalo 1,3-diazaheterocycle fused isoquinolin-1(2H)-imine derivatives” (Eur J Med Chem, 2011).
≈ marks a conversion by molar mass, not a printed value.

How the values were obtained:
SK-OV-3 = test: Anticancer activity against human SKOV3 cells after 72 hrs by MTT assay; conditions: SK-OV-3, 72 h
H22 [1] = test: Antitumor activity against mouse H22 cells xenografted in Kunming mouse assessed as tumor growth inhibition rate at 10 mg/kg, po administered for 10 days relative to control; assay type: functional; conditions: H22, 240 h
Procedure, shortened: (§1)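 Tumour cells taken in exponential growth and inoculated subcutaneously into the right flank axilla. Mice randomised, 10 per group. Compound in 0.5% CMC-Na given intragastrically daily for 10 days. Solvent control got an equal volume of vehicle; positive control got cyclophosphamide 20 mg/kg i.p. in saline. Tumours weighed at sacrifice; inhibition rate calculated against solvent control.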

HepG2 = test: Anticancer activity against human HepG2 cells after 72 hrs by MTT assay; conditions: HepG2, 72 h
CCRF S-180 [2] = test: Antitumor activity against mouse S180 cells xenografted in Kunming mouse assessed as tumor growth inhibition rate at 30 mg/kg, po administered for 10 days relative to control; assay type: functional; conditions: CCRF S-180, 240 h
Procedure, shortened: as §1

CCRF S-180 [3] = test: Antitumor activity against mouse S180 cells xenografted in Kunming mouse assessed as tumor tumor growth inhibition rate at 10 mg/kg, po administered for 10 days relative to control; assay type: functional; conditions: CCRF S-180, 240 h
Procedure, shortened: as §1

[4] = Lipophilicity, log P of the compound; assay type: physicochemical; conditions: octanol/water
K562 = test: Anticancer activity against human K562 cells after 48 hrs by MTT assay; conditions: K562, 48 h
A-431 = test: Anticancer activity against human A431 cells after 72 hrs by MTT assay; conditions: A-431, 72 h
HL-60 = test: Anticancer activity against human HL60 cells after 48 hrs by MTT assay; conditions: HL-60, 48 h
CCRF S-180 [5] = test: Antitumor activity against mouse S180 cells xenografted in po dosed Kunming mouse assessed as tumor tumor growth inhibition rate administered for 10 days relative to control; assay type: functional, organism-based
Procedure, shortened: as §1

Mus musculus = test: Toxicity in Kunming mouse assessed as mouse mortality at 4500 mg/kg, po administered in 24 hr duration measured after 7 days; assay type: organism-based; set-up: dose 4500 mg/kg, route oral; conditions: in vivo, 168 h
Procedure, shortened: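 Acute toxicity test in Kunming mice (18–22 g), each group treated with one compound. The compound was given orally within 24 h, and mice were then monitored continuously for up to 7 days for abnormal behaviour or death.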

CCRF S-180 [6] = test: Antitumor activity against mouse S180 cells xenografted in Kunming mouse assessed as tumor growth inhibition rate at 90 mg/kg, po administered for 10 days relative to control; assay type: functional; conditions: CCRF S-180, 240 h
Procedure, shortened: as §1

H22 [7] = test: Antitumor activity against mouse H22 cells xenografted in Kunming mouse assessed as tumor growth inhibition rate at 30 mg/kg, po administered for 10 days relative to control; assay type: functional; conditions: H22, 240 h
Procedure, shortened: as §1

Q: For `CCOC(=O)c1c2n(c(=N)c3c(F)c(C#N)c(F)c(F)c13)CCN2`, which IC50 (SK-OV-3) is on record?
A: 0.04 µg/mL (≈ 0.119 µM)

Q: What about the inhibition in vivo at 10 mg/kg (H22 [1]) of the same compound?
A: 11.4%

Q: And the IC50 (HepG2)?
A: 0.4 µg/mL (≈ 1.19 µM)

Q: And the inhibition in vivo at 30 mg/kg (CCRF S-180 [2])?
A: 54.2%

Q: And the inhibition in vivo at 10 mg/kg (CCRF S-180 [3])?
A: 39.2%

Q: And the logP [4]?
A: 2.04

Q: And the IC50 (K562)?
A: 0.0005 µg/mL (≈ 0.00149 µM)

Q: What about the IC50 (A-431) of the same compound?
A: 3.4 µg/mL (≈ 10.1 µM)

Q: And the IC50 (HL-60)?
A: 0.02 µg/mL (≈ 0.0595 µM)

Q: And the inhibition (CCRF S-180 [5])?
A: Dose-dependent effect

Q: What about the Activity (Mus musculus) of the same compound?
A: Toxic

Q: What about the inhibition in vivo at 90 mg/kg (CCRF S-180 [6]) of the same compound?
A: 26.6%

Q: What about the inhibition in vivo at 30 mg/kg (H22 [7]) of the same compound?
A: 27.5%
